What all share (settings): route intravenous
In experiment [1] the test system is Canis familiaris. In words: Percent change in mean arterial blood pressure by 6.2 mg/kg of compound administered intravenously in dog. Format: functional, Canis lupus familiaris. In a few lines: (§1)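 Adult dogs anesthetized with pentobarbital (45 mg/kg ip), instrumented for electromagnetic renal artery flow; femoral artery cannulated for blood pressure, cardiotachometer for heart rate; iv via femoral vein. Cumulative infusion at rising rates, 5 min each (0.2+1.0 mg/kg for 1.2; 0.2+1.0+5.0 mg/kg for 6.2), in 0.9% saline ± acid/base; ≥2 dogs; maximal % change from predrug over ≥30 min; RVR = MAP/RBF.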

Experiment [2] concerns Canis familiaris. In words: Percent change in renal blood flow by 6.2 mg/kg of compound administered intravenously in dog. The format is functional, Canis lupus familiaris. In a few lines: as §1
The test system of experiment [3] is Canis familiaris. The experiment can be described thus: Percent change in heart rate by 6.2 mg/kg of compound administered intravenously in dog. Format: functional, Canis lupus familiaris. In a few lines: as §1
Experiment [4] relates to Canis familiaris. The experiment can be described thus: Percent change in renal vascular resistant e by 6.2 mg/kg of compound administered intravenously in dog. The format is functional, Canis lupus familiaris. In a few lines: as §1
The test system of experiment [5] is Canis familiaris. In words: Percent change in mean arterial blood pressure by 1.2 mg/kg of compound administered intravenously in dog. Format: functional, Canis lupus familiaris. In a few lines: as §1
Experiment [6] has as its system Canis familiaris. In words: Percent change in heart rate by 1.2 mg/kg of compound administered intravenously in dog. Format: functional, Canis lupus familiaris. In a few lines:
as §1

Experiment [7] deals with Canis familiaris. The experiment can be described thus: (§2) Percent change in renal blood flow by 1.2 mg/kg of compound administered intravenously in dog. Format: functional, Canis lupus familiaris, Kidney. In a few lines:
as §1

The subject of experiment [8] is Canis familiaris. The experiment can be described thus: Percent change in renal vascular resistant e by 1.2 mg/kg of compound administered intravenously in dog. Format: functional, Canis lupus familiaris. In a few lines:
as §1

Experiment [9] has as its system Canis familiaris. In words: Percent increase in myocardial contractile force by 8.75 mg/kg of compound administered intravenously in dog. Format: functional, Canis lupus familiaris, Myocardium. In a few lines: (§3)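 Adult mongrel dogs, pentobarbital 45 mg/kg ip, artificially respired; right thoracotomy, Walton Brodie strain gauge on right ventricle at 100 g baseline tension. Only dogs giving >100% contractile-force rise to dopamine (10-15 μg/kg per min × 3 min) were used. Compound in 10-15% dimethylformamide, total dose infused iv into femoral vein; % change in contractile force.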

For experiment [10], the system named is Canis familiaris. Described as §2. Format: functional, Canis lupus familiaris. In a few lines:
as §1

The subject of experiment [11] is Canis familiaris. The experiment can be described thus: Percent increase in myocardial contractile force by 1.88 mg/kg of compound administered intravenously in dog. Format: functional, Canis lupus familiaris, Myocardium. In a few lines: as §3
Experiment [12] concerns Canis familiaris. The experiment can be described thus: Percent increase in myocardial contractile force by 0.025 mg/kg of compound administered intravenously in dog. Format: functional, Canis lupus familiaris, Myocardium. In a few lines:
as §3

In experiment [13] the test system is Canis familiaris. In words: Percent increase in myocardial contractile force by 1.75 mg/kg of compound administered intravenously in dog. The format is functional, Canis lupus familiaris, Myocardium. In a few lines:
as §3

This is an account of results in ChEMBL document CHEMBL1124472, “Renal vasodilators. The role of the 4-substituent in isoquinolin-3-ol cardiovascular agents: 4-ureido derivatives of isoquinolin-3-ol with selective renal vasodilator properties” (1989).

As to `COc1cc2c(C)nc(O)c(NC(=O)C(C)C)c2cc1OC`, the Change in the experiment on Canis familiaris [1] is -2%; with Canis familiaris [2], -5%; with Canis familiaris [3], -1%; with Canis familiaris [4] it was -4%.

As for `CCCNC(=O)Nc1c(O)nc(C)c2cc(OC)c(OC)cc12`, the Change with Canis familiaris [5] is on record as 1%; in the experiment with Canis familiaris [6], -7%; with Canis familiaris [7] it was 5%; with Canis familiaris [8], 0%.

Consider `CNC(=O)Nc1c(O)nc(C)c2cc(OC)c(OC)cc12`, for which the Change in the experiment on Canis familiaris [5] was 4%; in the experiment on Canis familiaris [6], 3%; with Canis familiaris [7], 4%; with Canis familiaris [8] it was -5%.

On to `COc1cc2c(C)nc(O)c(NC(C)=O)c2cc1OC`, for which the Change with Canis familiaris [1] was 6%; in the experiment on Canis familiaris [2], 39%; in the experiment on Canis familiaris [3], 14%; with Canis familiaris [4] it was -24%. The molecule further had an Increase in the experiment on Canis familiaris [9] of 47%.

On to `CCCCCC(=O)Nc1c(O)nc(C)c2cc(OC)c(OC)cc12`, for which the Change in the experiment on Canis familiaris [1] is on record as 0%; in the experiment with Canis familiaris [2], -27%; in the experiment with Canis familiaris [3], -9%; in the experiment with Canis familiaris [4], 40%.

As for `CCCCNC(=O)Nc1c(O)nc(C)c2cc(OC)c(OC)cc12`, the Change in the experiment with Canis familiaris [5] was -3%; in the experiment on Canis familiaris [6] it was 6%; in the experiment with Canis familiaris [1] it was 4%; with Canis familiaris [2] it was 117%; with Canis familiaris [3], -2%; with Canis familiaris [4] it was -52%. Also, the Change with Canis familiaris [7] is 36%; with Canis familiaris [8] it was -27%.

For the molecule `COc1cc2cnc(O)c(NC(C)=O)c2cc1OC`, the Change is 14% with Canis familiaris [1], 30% with Canis familiaris [2], -8% in the experiment with Canis familiaris [3] and -12% in the experiment with Canis familiaris [4].

For the molecule `C=CCNC(=O)Nc1c(O)nc(C)c2cc(OCC)c(OC)cc12`, the Change is given as -2% in the experiment with Canis familiaris [5], 29% in the experiment on Canis familiaris [6], 28% in the experiment with Canis familiaris [7] and -22% with Canis familiaris [8].

`COc1ccc(NC(=O)Nc2c(O)nc(C)c3cc(OC)c(OC)cc23)cc1`: the Change in the experiment on Canis familiaris [1] is reported as 12%; with Canis familiaris [2], 68%; with Canis familiaris [3] it was 2%; with Canis familiaris [4] it was -32%.

Consider `COc1cccc(NC(=O)Nc2c(O)nc(C)c3c(OC)c(OC)ccc23)c1`, for which the Change is -3% in the experiment on Canis familiaris [5], 17% in the experiment with Canis familiaris [10], -2% in the experiment on Canis familiaris [6] and -16% in the experiment with Canis familiaris [8].

Consider `COc1cc2c(C)nc(O)c(NC(=O)NC3CCCCC3)c2cc1OC`, for which the Change is 0% in the experiment with Canis familiaris [5], 0% with Canis familiaris [6], 7% in the experiment with Canis familiaris [7] and -4% with Canis familiaris [8].

For `CCCCC(=O)Nc1c(O)nc(C)c2cc(OC)c(OC)cc12`, the Change was 3% in the experiment on Canis familiaris [1], -9% in the experiment with Canis familiaris [2], 6% in the experiment on Canis familiaris [3] and 13% with Canis familiaris [4].

With `COc1cc2c(C)nc(O)c(N)c2cc1OC`, the Change in the experiment on Canis familiaris [1] is recorded as 6%; with Canis familiaris [3] it was 4%; with Canis familiaris [4], -13%; with Canis familiaris [7], 23%. Moreover, the Increase in the experiment with Canis familiaris [11] was found to be 114%.

Consider `CCCCNC(=O)Nc1c(O)nc(C)c2cc(O)c(O)cc12`, for which the Change with Canis familiaris [5] is recorded as -1%; in the experiment with Canis familiaris [6] it was 2%; in the experiment on Canis familiaris [7] it was -2%; in the experiment with Canis familiaris [8], 2%.

Turning to `CCNC(=O)Nc1c(O)nc(C)c2cc(OC)c(OC)cc12`, the Change is 0% with Canis familiaris [5], 0% with Canis familiaris [6], 28% in the experiment with Canis familiaris [7] and -22% in the experiment with Canis familiaris [8].

With `COc1ccc(NC(=O)Nc2c(O)nc(C)c3c(OC)c(OC)c(OC)cc23)cc1`, the Change in the experiment on Canis familiaris [1] is given as -4%; in the experiment with Canis familiaris [2], 14%; in the experiment with Canis familiaris [3], 7%; with Canis familiaris [4], -15%.

Regarding `COc1cccc(NC(=O)Nc2c(O)nc(C)c3cc(OC)c(OC)cc23)c1`, the Change is -1% with Canis familiaris [1], 59% with Canis familiaris [2], -2% in the experiment with Canis familiaris [3] and -36% in the experiment on Canis familiaris [4].

`COc1cc2c(C)nc(O)c(NC(=O)Nc3ccc(C(F)(F)F)cc3)c2cc1OC`: the Change is on record as 4% in the experiment on Canis familiaris [1], 49% with Canis familiaris [2], 10% in the experiment with Canis familiaris [3] and -29% with Canis familiaris [4].

With `COc1cc2c(C)nc(O)c(NC(=O)Nc3cccc(C(F)(F)F)c3)c2cc1OC`, the Change with Canis familiaris [1] is listed as 2%; with Canis familiaris [2], 23%; in the experiment with Canis familiaris [3], -10%; in the experiment with Canis familiaris [4] it was -16%.

Turning to `COc1cc2c(C)nc(O)c(NC(=O)Nc3ccc(C(=O)O)cc3)c2cc1OC`, the Change is on record as -1% in the experiment on Canis familiaris [5], -12% in the experiment with Canis familiaris [6], 40% with Canis familiaris [7] and -28% in the experiment on Canis familiaris [8].

In the case of `C=CCOC(=O)Nc1c(O)nc(C)c2cc(OC)c(OC)cc12`, the Change in the experiment on Canis familiaris [1] was -9%; in the experiment with Canis familiaris [2] it was 2%; in the experiment with Canis familiaris [3], -2%; in the experiment with Canis familiaris [4] it was -11%.

For the molecule `COc1cc2c(C)nc(O)c(NC(=O)Nc3ccc([N+](=O)[O-])cc3)c2cc1OC`, the Change in the experiment with Canis familiaris [5] is given as 1%; with Canis familiaris [6], -1%; with Canis familiaris [7] it was 3%; with Canis familiaris [8], -2%.

`CCCCOC(=O)Nc1c(O)nc(C)c2cc(OC)c(OC)cc12`: the Change in the experiment with Canis familiaris [1] was -3%; with Canis familiaris [2] it was -23%; in the experiment on Canis familiaris [3], -6%; in the experiment with Canis familiaris [4], 29%.

`COc1cc2c(C)nc(O)c(NC(=O)NC(C)C)c2cc1OC`: the Change in the experiment on Canis familiaris [5] is given as -9%; with Canis familiaris [6], 3%; in the experiment on Canis familiaris [7], 11%; with Canis familiaris [8], -10%.

`CCOc1cc2c(C)nc(O)c(NC(=O)Nc3ccc(OC)cc3)c2cc1OC`: the Change in the experiment on Canis familiaris [1] is 6%; in the experiment on Canis familiaris [2], -8%; in the experiment with Canis familiaris [3], 10%; in the experiment with Canis familiaris [4], 15%.

As to `COc1cc2c(C)nc(O)c(NC(=O)NC(C)(C)C)c2cc1OC`, the Change is 1% in the experiment on Canis familiaris [1], 10% in the experiment with Canis familiaris [2], -4% with Canis familiaris [3] and -8% in the experiment with Canis familiaris [4].

In the case of `COc1cccc(NC(=O)Nc2c(O)nc(C)c3cc(OC)ccc23)c1`, the Change in the experiment with Canis familiaris [5] was 2%; in the experiment on Canis familiaris [6] it was 5%; in the experiment with Canis familiaris [7], 17%; with Canis familiaris [8] it was -4%.

Consider `COc1cc2c(C)nc(O)c(NC(=O)Nc3ccccc3)c2cc1OC`, for which the Change is listed as 0% in the experiment on Canis familiaris [5], -13% with Canis familiaris [6], -23% in the experiment with Canis familiaris [7] and 35% in the experiment with Canis familiaris [8].

`CCCCNC(=O)Nc1c(O)nc(C)c2cc(OC)ccc12`: the Change is reported as 3% in the experiment on Canis familiaris [5], -6% in the experiment on Canis familiaris [6], -12% with Canis familiaris [7] and 16% in the experiment on Canis familiaris [8].

For `CCc1c(O)nc(C)c2cc(OC)c(OC)cc12`, the Increase in the experiment on Canis familiaris [12] is reported as 143%.

On to `CCOC(=O)c1ccc(NC(=O)Nc2c(O)nc(C)c3cc(OC)c(OC)cc23)cc1`, for which the Change in the experiment on Canis familiaris [5] is -2%; in the experiment on Canis familiaris [6] it was -1%; in the experiment with Canis familiaris [7] it was 2%; with Canis familiaris [8], -4%.

For the molecule `C=CCNC(=O)Nc1c(O)nc(C)c2cc(OC)c(OC)cc12`, the Change with Canis familiaris [5] was 8%; with Canis familiaris [6] it was -3%; with Canis familiaris [7], 97%; in the experiment with Canis familiaris [8], -44%.

`COc1cc2cc(O)nc(C)c2cc1OC` showed an Increase in the experiment on Canis familiaris [13] of 100%.
